INS promoter act = TRM-6 insulin promoter activation. TRM-6 cells, insulin promoter eGFP reporter, imaging; plate-scaled: unstimulated 0, stimulated control 100. activation, % at 2 µM. hit rate 0.81% among 130,000. AID 1296;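 active = activation at 2 µM above a set limit, confirmed on inspection of the cell images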;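 note: share of cells whose green reporter signal exceeds an intensity cutoff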
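Material: Human fetal islet-derived TRM-6 cells with tamoxifen-inducible insulin promoter–eGFP reporter | Medium: Low-glucose (5.5 mM) medium with tamoxifen | Probe or stimulus: Tamoxifen inducer, 0.75 µM, in seeding medium | Schedule: Tamoxifen pre-incubation 15 h overnight, then compound exposure 48 h at 37 °C | Detection: High-content imaging of fixed cells with Hoechst nuclear stain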
Large screens that a line does not name were inactive. Many of the other results were omitted from the sample, so hits are more common in it than they were.

Cn1ncc(Cl)c1C(=O)Nc1sc2c(c1C(N)=O)CCC2	none
Cc1ccccc1NC(=S)N(CCc1c(C)[nH]c2ccc(F)cc12)Cc1cccnc1	none
CCc1ccc(NC(=S)N2CCN(c3cccc(C(F)(F)F)c3)CC2)cc1	none
Cc1ccc(C(=O)O)cc1-c1ccc(C=C2C(=O)c3ccccc3C2=O)o1	none
O=C(Nc1ccc2c(c1)CCC2)C1CCN(c2ncccn2)CC1	none
CCCN(Cc1cc2cc(C)ccc2[nH]c1=O)C(=O)c1cccc(OC)c1	INS promoter act 197
Cc1ccc(C23CC4CC(CC(CC(=O)N5CCOCC5)(C4)C2)C3)cc1	none
O=C(NC1CCCCC1)c1cc([N+](=O)[O-])ccc1N1CCCCC1	none
O=C(NCCc1ccccc1Cl)C1CCN(S(=O)(=O)c2cccs2)CC1	none
CC1SC(c2ccc(Cl)cc2)NC1=O (centres undefined)	INS promoter act 444
CCC(C)N(CC(=O)Nc1cccc(C)c1C)C(=O)CCl (centres undefined)	none
COc1ccccc1N1CCN(c2ccc([N+](=O)[O-])cc2Cl)CC1	none
O=C(Nc1cccc(C(F)(F)F)c1)n1cc(-c2ccccn2)c(N2CCOCC2)n1	none
Cc1ccc(-c2nnn(CC(=O)N(c3cccc(F)c3)C(C(=O)NC3CCCC3)c3ccco3)n2)o1 (centres undefined)	none
Cc1cccc(N=C2NC(=O)/C(=C/c3cccs3)S2)c1	none
CO[C@@H]1O[C@@H]2COC(c3ccccc3)O[C@@H]2[C@@H](OC)[C@@H]1O (some centres undefined)	none
COC(=O)CCN(C(=O)c1ccc(C)c([N+](=O)[O-])c1)c1ccccn1	INS promoter act active
COc1ccc(CNC(=O)Nc2cccc3ccccc23)cc1	none
Cc1cc(NC(=O)c2cc(S(=O)(=O)N3CCCCC3)ccc2C)n(-c2ccccn2)n1	none
CCOc1cc(N(CC)CC)ccc1/C=C(/C#N)c1nc2ccccc2[nH]1	INS promoter act 233
O=C(c1ccc(Cl)c(F)c1F)N1CCOCC1	none
CCC(C)Cn1c(C(C)O)nc2ccccc21 (centres undefined)	none
CCOC(=O)CN1C(=O)S/C(=C/c2cc(C)n(C)c2C)C1=O	none
COc1ccccc1N1CCN(c2ccc(Cl)nn2)CC1	none
O=S(CC1CC1(Cl)Cl)CC1CC1(Cl)Cl (centres undefined)	none
Cc1cccc(NC(=O)Cn2c(=O)n(CCc3c[nH]c4ccccc34)c(=O)c3cccnc32)c1	none
COC(=O)C1=C(C)N(CCCC(=O)O)C(=O)NC1c1ccc(-c2ccccc2)cc1 (centres undefined)	none
c1ccc(-c2nc3nc4ccccc4nc3n2Cc2ccco2)cc1	INS promoter act 200
Cc1cccc(N2CCN(C(=O)C(C)n3nc(C)n4c(cc5occc54)c3=O)CC2)c1C (centres undefined)	none
COC(=O)CCC(=O)Nc1cccc(C(=O)Nc2cccc(Cl)c2)c1	none
O=C(CO/N=C/c1cccc([N+](=O)[O-])c1)NC1CCCCCC1	INS promoter act 450.0
COc1ccccc1N1C(=O)C(Cl)=C(Nc2ccccc2O)C1=O	INS promoter act 379
Cc1ccc2c(Cl)cc(Cl)c(OCC(=O)Nc3cc(C)on3)c2n1	none
CN1CCN(C2=CC3=CC(=C(C#N)C#N)CCC3CC2)CC1 (centres undefined)	INS promoter act 640.7
Cc1ccc2c(c1)c1c(n2CC(O)Cn2nc(C)c(Br)c2C)CCCC1 (centres undefined)	INS promoter act 83
Cc1cccc2cc(CN(Cc3ccco3)C(=O)c3cccs3)c(=O)[nH]c12	none
COc1cccc(CNC(=O)C2=C(C)C(=O)OC23CCC(C)CC3)c1 (centres undefined)	none
Cn1c(=S)n(/N=C/c2ccc3c(c2)OCO3)c2ccccc21	none
COC(=O)c1ccc(-n2nnnc2SC)cc1	none
Cc1c([N+](=O)[O-])c([N+](=O)[O-])nn1CC(=O)N1CCCCC1	none
C/C(CC(=O)Nc1ccc(OCc2ccccc2)cc1)=N\NC(=O)C(=O)Nc1ccc(C)c(Cl)c1	none
O=C(NC1(C(F)(F)F)NC(=O)N(C2CCCC2)C1=O)C1CC1 (centres undefined)	none
C=CCc1c(C)[nH]c(=O)[nH]c1=O	none
O=C(O)Cn1nc(C(F)(F)F)c2c1CCCC2	none
Cc1cccc2cc3c(N)c(C(=O)N4CCc5ccccc54)sc3nc12	INS promoter act 233
O=C(CSc1nnc(-c2cccs2)o1)NCC1CN(Cc2ccccc2)CCO1 (centres undefined)	INS promoter act 76
COC(=O)CCc1nc2ccccc2[nH]c1=O	none
COC(=O)CNC(c1ccccc1Cl)c1cc(Br)ccc1NS(=O)(=O)c1ccc(C)cc1 (centres undefined)	none
COc1ccc(/C=N/NC(N)=S)cc1OC(=O)c1ccccc1	none
CCn1nnnc1SCC(=O)NC1CCCC1	none
COC(=O)CSc1nnc(-c2ccccc2OC)n1-c1ccc(C)cc1	none
CCc1ccc(NC(=O)c2noc3c2CCC3)cc1	none
CC(=O)/C(=C/c1ccc(N(C)C)cc1)C(=O)c1ccccc1	none
CCCSc1cc(N2CCOCC2)nc(-c2ccccc2Cl)n1	none
C=CCn1c(CNC(=O)c2ccco2)nnc1SCC(=O)c1ccccc1	INS promoter act 255
CCOc1ccccc1C(=O)Nc1ccccc1-c1ccccc1	none

Source: PubChem
